High-throughput results: PubChem BioAssay, several laboratories
CXCR6 block – CXCR6 receptor inhibitors, primary screen, cell-based, beta-arrestin, luminescence, CHO-K1 PathHunter, 1536-well. C-X-C chemokine receptor type 6 (Homo sapiens), O00574. inhibition, % at 20 µM. hit rate 0.36% among 360,000. AID 602244, 2012; in the data active = inhibition above about 34%, passing the limit was not always enough;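 also: antagonist mode with CXCL16 agonist at 10 nM final; 0% = 10 nM CXCL16 with DMSO and 100% = unstimulated wells without agonist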
Beta2AR agonist – beta2AR agonists driving receptor internalization, primary screen, cell-based, FAP fluorogen, flow cytometry. AID 504454, 2011. hit rate 0.43% among 340,000. response, % (no concentration beside the values). Am2.2-beta2AR cells;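 active = response above a set limit, near 3 SD of response in nonfluorescent compounds, cut at about 42% in these data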
PfGluPho inh – PfG6PD enzyme inhibitors, primary screen, biochemical, fluorescence intensity, uHTS | glucose-6-phosphate dehydrogenase-6-phosphogluconolactonase (Plasmodium falciparum 3D7) | PfGluPho enzyme, NADPH resazurin-diaphorase fluorescence | inhibition, % at 20 µM | hit rate 0.78% among 350,000 | AID 504690, 2011;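 active = inhibition reaching at least a set limit at 20 µM in the primary screen, cut at about 59% in these data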;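 also: 0% = DMSO wells with substrate and 100% = DMSO wells lacking glucose-6-phosphate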
APJ antag – antagonists of human apelin receptor APJ, primary screen, CHO-K1 cells, beta-arrestin complementation, luminescence. P35414. inhibition, % at 20 µM. hit rate 0.32% among 330,000. AID 2521, 2010;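 active = inhibition above about 40% at 20 µM, limit read from the data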;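 also: cells challenged with 10 nM apelin-13 agonist together with compound; plate controls were apelin-13 plus DMSO wells for no effect and DMSO wells lacking apelin-13 for full effect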
Target sequence (P35414 whole entry, looked up): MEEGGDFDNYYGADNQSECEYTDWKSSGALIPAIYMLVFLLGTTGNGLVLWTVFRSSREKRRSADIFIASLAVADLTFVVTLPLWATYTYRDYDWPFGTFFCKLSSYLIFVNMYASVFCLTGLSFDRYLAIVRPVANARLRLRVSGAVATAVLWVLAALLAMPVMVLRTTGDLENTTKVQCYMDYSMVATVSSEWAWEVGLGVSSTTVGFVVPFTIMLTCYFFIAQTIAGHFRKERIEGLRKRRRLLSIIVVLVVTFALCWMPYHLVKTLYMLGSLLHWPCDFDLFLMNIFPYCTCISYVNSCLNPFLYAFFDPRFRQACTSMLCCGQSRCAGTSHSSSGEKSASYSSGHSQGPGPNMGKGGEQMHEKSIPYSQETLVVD
APJ ag – agonists of human apelin receptor APJ, primary screen, CHO-K1 cells, PathHunter beta-arrestin, luminescence; P35414; 0% DMSO wells, 100% apelin; activation, % at 20 µM; hit rate 0.11% among 330,000;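 active = activation more than six SD over the plate average, tested at 20 µM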;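 also: 0% = DMSO alone and 100% = apelin-13 at 10 nM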
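Test system – PathHunter CHO-K1 APJ (AGTRL-1) beta-arrestin reporter cells · Input – 1000 cells/well · Compound – single test compound dose, 20 µM final, 1% DMSO · Times – compound stimulation 90 min at 25 °C, detection 60 min · Technique – beta-gal luminescence · Read-out basis – APJ–arrestin association signal · Control set – negative DMSO alone, positive Apelin-13 at 10 nM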
CCR6 antag – CCR6 receptor antagonists, primary screen, cell-based, CHO-K1, luminescence, beta-arrestin, uHTS; C-C chemokine receptor type 6 (Homo sapiens), P51684; CHO-K1 CCR6 PathHunter beta-arrestin, CCL20-stimulated; inhibition, % at 20 µM; hit rate 0.49% among 340,000; AID 493098, 2011;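 active = compounds whose inhibition of the agonist-driven luminescence signal at 20 µM reaches about 50%, limit read from the data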;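 also: cells stimulated with CCL20 at 14 nM final; plate controls were DMSO with CCL20 for no effect and DMSO without agonist for full effect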
Numbers without * were called inactive; nt = no result shown. Hits are enriched below; roughly 1.7% of the tested compounds scored in any of these assays.

SMILES | CXCR6 block | Beta2AR agonist | PfGluPho inh | APJ antag | APJ ag | CCR6 antag
O=C(Nc1ccc(Br)cc1)c1cccc(OC(=S)N2CCOCC2)c1 | -2 | 77* | 29 | 13 | 1 | 30
CCn1c(=S)sc2c(=O)[nH]c(SCC(=O)Nc3cc(OC)ccc3OC)nc21 | -3 | 32 | 4 | -4 | -1 | 4
CS(=O)(=O)N1CCC(NC(=O)Nc2ccc(OC(F)(F)F)cc2)CC1 | -23 | -4 | -6 | -2 | -1 | 4
O=[N+]([O-])c1ccc2nc(CN3CCCCC3)[nH]c2c1 | 10 | -1 | 2 | 0 | -4 | 10
COc1ccc(Sc2nnc(-c3ccccc3)cc2C#N)cc1 | 10 | -2 | 5 | -4 | -1 | -4
O=C(c1cccs1)c1no[n+]([O-])c1C(=O)c1cccs1 | -11 | 32 | 26 | -7 | 30* | 4
COc1ccc(C(=O)NN(C)c2nc(-c3ccccc3)nnc2C(F)(F)F)cc1 | -6 | 49* | -7 | -9 | -1 | 5
Cc1ccc(Nc2c(-c3ccc(C)o3)nc3cnccn23)cc1 | 8 | 1 | 69* | 23 | -2 | 38
c1cc(SSc2ccncc2)ccn1 | 9 | -8 | 65* | -4 | -2 | -23
CCOC(=O)C1(Cc2cccc(OC)c2)CCCN(C(=O)CCN2CCCO2)C1 (stereo unspecified) | -2 | -15 | -1 | 4 | 7 | 2
O=C(CC1CC2CCC1C2)N1CCN(S(=O)(=O)c2ccccc2C(F)(F)F)CC1 (stereo unspecified) | 0 | -5 | 8 | -3 | -2 | 3
COC(=O)c1sc(NC(=O)c2c(C)noc2C)nc1C | 0 | -12 | 6 | 6 | -4 | -7
ClC1CCCCC1n1nnc2ccccc21 (stereo unspecified) | -1 | 2 | 9 | -3 | 0 | 7
Cc1c(N=NC2=C(O)CCCC2=O)c(=O)n(-c2ccccc2)n1C | 49* | 6 | 12 | 12 | -3 | 70*
CC1=NNC(=O)/C1=C\c1cn(-c2ccccc2)nc1-c1ccc(F)cc1 | -4 | 108* | 5 | nt | nt | 9
Cc1ccc(C2C(C#N)=C(N)Oc3n[nH]c(-c4cccs4)c32)cc1 (stereo unspecified) | 0 | 2 | 4 | -9 | 1 | 20
COC(=O)c1ccc(C2NC(=S)N(c3ccccc3)C(C)=C2C(=O)Nc2ccccc2OC)cc1 (stereo unspecified) | 10 | 46* | -10 | 13 | -4 | 16
O=[N+]([O-])c1ccc2[nH]c(O)c(N=NC(=S)Nc3cccnc3)c2c1 | 42* | 4 | -11 | 34 | -4 | 70*
CC1(C)N=C(N)NC(=NCCCOc2ccc([N+](=O)[O-])cc2)N1 | -4 | nt | nt | nt | nt | nt
CCOC(=O)[C@]12CCCC=C1N(Cc1ccco1)C(=O)[C@H](CC(=O)NCCCN1CCCC1=O)C2 | 1 | nt | nt | nt | nt | nt
O=C1CC2(CCCC2)C(=O)N1CN1CCN(S(=O)(=O)c2cc(F)ccc2F)CC1 | -2 | nt | -2 | nt | nt | nt
Cc1cc(C)nc(N/N=C/c2cc(Br)ccc2O)n1 | 44* | 2 | 30 | 3 | -3 | 44
NC(=O)c1ccc(N=Cc2ccc([N+](=O)[O-])s2)cc1 | -23 | 24 | 72* | nt | nt | 31
CCCNC(=O)C1(C)CCN(C(=O)c2ccc3c(c2)CCO3)C1 (stereo unspecified) | -5 | nt | nt | nt | nt | nt
O=C(c1ccccc1)N1CCN(C(=O)c2nn3c(C(F)(F)F)cc(-c4ccco4)nc3c2Br)CC1 | -2 | -5 | 1 | 11 | 0 | -1
SMILES | CXCR6 block | Beta2AR agonist | PfGluPho inh | APJ antag | APJ ag | CCR6 antag
Cc1ccc(Sc2ccc(/C=N/O)cc2[N+](=O)[O-])cc1 | 8 | 58* | 14 | -7 | -4 | 26
CN(C)c1ccc(C=c2c3ccccc3n3c2cc(-c2ccccc2)[n+]3C)cc1 | 52* | -588 | 49 | nt | nt | 62*
COC(=O)c1cc(=O)n(Cc2ccc(F)cc2)c(=Nc2ccccc2)s1 | 15 | 25 | 11 | 8 | -4 | 26
CCCn1nnc(NC(=O)/C=C/c2cc(Br)ccc2OC)n1 | -1 | -1 | 1 | 13 | -1 | -1
O=C(NCCN1CCC(n2c(=O)[nH]c3ccccc32)CC1)c1ccncc1 | -4 | nt | nt | nt | nt | nt
Cc1ccnc(SCC(=O)N2CCc3ccccc32)n1 | 4 | -6 | -8 | 5 | -3 | 16
C[C@@H]1CN([C@@H](C)CO)C(=O)CCCn2nncc2CO[C@@H]1CN(C)S(=O)(=O)c1ccccc1F | -11 | nt | 2 | nt | nt | nt
OC(CNCc1ccccc1)Cn1ccc2ccccc21 (stereo unspecified) | 3 | 17 | 3 | 7 | -2 | 9
O=C(O)c1ccccc1NS(=O)(=O)c1ccc(N/N=C/c2ccc(O)c(O)c2)c([N+](=O)[O-])c1 | 22 | 1 | -35 | nt | nt | 50*
C#CCOCCOCCOCCNc1nc(N2CCN(C(=O)[C@H](CCCCN)n3cc([C@@H](N)C(C)CC)nn3)CC2)nc(N2CCN(C(=O)[C@H](Cc3cc4ccccc4[nH]3)n3cc([C@@H](N)CC(C)C)nn3)CC2)n1 (stereo partly specified) | 2 | -4 | 60* | 4 | -5 | -12
NC(=O)c1cc([N+](=O)[O-])c(Cl)cc1NCc1cccnc1 | -4 | -3 | 13 | -53 | 0 | 2
O=C(C#Cc1ccccc1)c1ccc([N+](=O)[O-])cc1 | 71* | 69* | 25 | 12 | 2 | 55*
Cc1noc(C)c1S(=O)(=O)N(C)C[C@H]1Oc2c(NC(=O)Nc3ccc(C(F)(F)F)cc3)cccc2C(=O)N([C@H](C)CO)C[C@@H]1C | -4 | 8 | 17 | 5 | -1 | 12
CCC1CCCCN1CCCNC(=O)C1CCN(c2nnc(-n3cccc3)s2)CC1 (stereo unspecified) | -2 | -12 | -3 | 8 | -4 | 9
COc1cccc(-c2c(C(=O)N/N=C/c3sccc3C)nnn2-c2nonc2N)c1 | 9 | 1 | 91* | 18 | 1 | 2
CC/C(=N\Nc1ccnc2cc(Cl)ccc12)c1ccc(O)cc1 | 5 | -7 | 15 | -9 | 1 | 1
CCOC(=O)C1=C(O)c2ccccc2C(=O)/C1=C\c1ccc(C)cc1 | 20 | -907 | 96* | nt | nt | 34
Cc1cc(C(=O)NCC(=O)Nc2c(C)cccc2C)c(C)o1 | 6 | -3 | -2 | -1 | -4 | -8
Cc1nnc(NC(=O)c2ccc(N3CCCC3=O)cc2)s1 | 4 | 1 | -1 | 11 | -5 | 8
Cn1cnc([N+](=O)[O-])c1S(=O)(=O)Oc1cccc2ccccc12 | 49* | 21 | 36 | nt | nt | 74*
CCOc1cc(/C=N/N=C(N)N)ccc1OCc1ccc(Cl)cc1 | 4 | 46* | 3 | nt | nt | 10
O=C(CCN1CCCCCC1)c1ccccc1 | 1 | 17 | 10 | 8 | 0 | -10
CCOC(=O)N1CCN(C(=O)C2CCN(S(=O)(=O)c3ccc(NC(C)=O)cc3)CC2)CC1 | 4 | -6 | 1 | -5 | -1 | 2
